According to ChEMBL document CHEMBL3046823, “Insect muscarinic acetylcholine receptor: pharmacological and toxicological profiles of antagonists and agonists” (J Agric Food Chem, 2007):
pKi: −log10 of the molar value.

Experiments:
[1] = biological target: T1, Muscarinic acetylcholine receptor DM1 (Drosophila melanogaster, UniProt P16395); assay: Displacement of [3H]QNB from Drosophila melanogaster mAChR by scintillation counting
[2] = biological target: T1, Muscarinic acetylcholine receptor DM1; assay: Displacement of [3H]AF-DX 384 from Drosophila melanogaster mAChR by scintillation counting
Musca domestica [3] = assay: Toxicity to Musca domestica (house fly) assessed as mortality at 75 ug/fly measured after 24 hr; format: functional
Method in brief: (§1)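 Insecticide-susceptible adult female Musca (~25 mg) received PPP (2.5 µg/fly in 0.5 µL acetone, abdominal ventrum), then 90 min at room temperature. The compound (active ingredient) was given by intrathoracic injection in 0.22 µL water or 25-50% Me2SO/water. Mortality was scored at 0.5, 1.0, 1.5, 2.5 and 24 h.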

Musca domestica [4] = assay: Toxicity to Musca domestica (house fly) assessed as mortality at 75 ug/fly measured after 2.5 hr; format: functional; method in brief: as §1
Musca domestica [5] = assay: Toxicity to Musca domestica (house fly) assessed as mortality at 75 ug/fly measured after 1.5 hr; format: functional; method in brief: as §1
Musca domestica [6] = assay: Toxicity to Musca domestica (house fly) assessed as mortality at 75 ug/fly measured after 1 hr; format: functional; method in brief: as §1
Musca domestica [7] = assay: Toxicity to Musca domestica (house fly) assessed as mortality at 75 ug/fly measured after 0.5 hr; format: functional; method in brief: as §1
Musca domestica [8] = assay: Toxicity to Musca domestica (house fly) assessed as mortality at 25 ug/fly measured after 24 hr; format: functional; method in brief: as §1
Musca domestica [9] = assay: Toxicity to Musca domestica (house fly) assessed as mortality at 25 ug/fly measured after 2.5 hr; format: functional; method in brief: as §1
Musca domestica [10] = assay: Toxicity to Musca domestica (house fly) assessed as mortality at 25 ug/fly measured after 1.5 hr; format: functional; method in brief: as §1
Musca domestica [11] = assay: Toxicity to Musca domestica (house fly) assessed as mortality at 25 ug/fly measured after 1 hr; format: functional; method in brief: as §1
Musca domestica [12] = assay: Toxicity to Musca domestica (house fly) assessed as mortality at 25 ug/fly measured after 0.5 hr; format: functional; method in brief: as §1
[13] = biological target: Muscarinic acetylcholine receptor DM1 (Drosophila melanogaster) (UniProt P16395); assay: Displacement of [3H]QNB from Drosophila melanogaster mAChR at 100000 nM by scintillation counting
[14] = biological target: Muscarinic acetylcholine receptor DM1 (Drosophila melanogaster) (UniProt P16395); assay: Displacement of [3H]AF-DX 384 from Drosophila melanogaster mAChR at 100000 nM by scintillation counting
Musca domestica [15] = assay: Toxicity to Musca domestica (house fly) assessed as mortality at 7.5 ug/fly measured after 24 hr; format: functional; method in brief: as §1
Musca domestica [16] = assay: Toxicity to Musca domestica (house fly) assessed as mortality at 7.5 ug/fly measured after 2.5 hr; format: functional; method in brief: as §1
Musca domestica [17] = assay: Toxicity to Musca domestica (house fly) assessed as mortality at 7.5 ug/fly measured after 1.5 hr; format: functional; method in brief: as §1
Musca domestica [18] = assay: Toxicity to Musca domestica (house fly) assessed as mortality at 7.5 ug/fly measured after 1 hr; format: functional; method in brief: as §1
Musca domestica [19] = assay: Toxicity to Musca domestica (house fly) assessed as mortality at 7.5 ug/fly measured after 0.5 hr; format: functional; method in brief: as §1
Musca domestica [20] = assay: Toxicity to Musca domestica (house fly) assessed as mortality at 6.25 ug/fly measured after 24 hr; format: functional; method in brief: as §1
Musca domestica [21] = assay: Toxicity to Musca domestica (house fly) assessed as mortality at 6.25 ug/fly measured after 2.5 hr; format: functional; method in brief: as §1
Musca domestica [22] = assay: Toxicity to Musca domestica (house fly) assessed as mortality at 6.25 ug/fly measured after 1.5 hr; format: functional; method in brief: as §1
Musca domestica [23] = assay: Toxicity to Musca domestica (house fly) assessed as mortality at 6.25 ug/fly measured after 1 hr; format: functional; method in brief: as §1
Musca domestica [24] = assay: Toxicity to Musca domestica (house fly) assessed as mortality at 6.25 ug/fly measured after 0.5 hr; format: functional; method in brief: as §1

T1 sequence (P16395 whole entry): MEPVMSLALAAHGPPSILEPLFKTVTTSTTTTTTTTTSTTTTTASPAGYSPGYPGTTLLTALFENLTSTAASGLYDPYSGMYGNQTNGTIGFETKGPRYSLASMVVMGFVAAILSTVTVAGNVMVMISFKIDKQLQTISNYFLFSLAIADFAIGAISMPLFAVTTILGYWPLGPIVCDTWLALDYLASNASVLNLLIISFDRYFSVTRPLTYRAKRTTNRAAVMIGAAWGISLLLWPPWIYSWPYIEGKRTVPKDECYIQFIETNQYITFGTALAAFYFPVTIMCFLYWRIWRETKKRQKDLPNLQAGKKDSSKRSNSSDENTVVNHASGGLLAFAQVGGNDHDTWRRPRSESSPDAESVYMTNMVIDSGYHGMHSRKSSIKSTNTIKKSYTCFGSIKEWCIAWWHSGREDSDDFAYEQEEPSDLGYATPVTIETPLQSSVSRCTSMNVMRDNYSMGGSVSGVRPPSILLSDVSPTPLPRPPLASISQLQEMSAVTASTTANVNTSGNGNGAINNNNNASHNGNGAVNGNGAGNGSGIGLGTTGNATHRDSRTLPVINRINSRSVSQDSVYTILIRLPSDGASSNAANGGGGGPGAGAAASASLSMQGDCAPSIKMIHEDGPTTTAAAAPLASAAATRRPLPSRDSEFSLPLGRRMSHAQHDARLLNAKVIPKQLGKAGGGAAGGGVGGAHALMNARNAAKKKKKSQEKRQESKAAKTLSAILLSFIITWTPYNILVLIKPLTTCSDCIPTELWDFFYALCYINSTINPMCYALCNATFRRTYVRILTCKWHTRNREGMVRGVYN
Chain of Muscarinic acetylcholine receptor DM1 (Drosophila melanogaster) (P16395 whole entry): as above

SMILES: C#CCOC(=O)C1=CCCN(C)C1 [ARECAIDINE PROPARGYL ESTER]
- pKi [1]: 5.35
- pKi [2]: 5.28
- Activity (Musca domestica [3]): 87%
- Activity (Musca domestica [4]): 100%
- Activity (Musca domestica [5]): 100%
- Activity (Musca domestica [6]): 100%
- Activity (Musca domestica [7]): 100%
- Activity (Musca domestica [8]): 0%
- Activity (Musca domestica [9]): 0%
- Activity (Musca domestica [10]): 0%
- Activity (Musca domestica [11]): 0%
- Activity (Musca domestica [12]): 17%

SMILES: CCOP(=O)(OCC)Oc1nc(Cl)c(Cl)cc1Cl [CHLORPHRIFOS OXON]
- inhibition [13]: 17%
- inhibition [14]: 29%
- pKi [1]: < 4.00
- pKi [2]: < 4.00

SMILES: O=[N+]([O-])NC1=NCCN1Cc1ccc(Cl)nc1 [IMIDACLOPRID]
- pKi [1]: < 4.00
- pKi [2]: < 4.00

SMILES: COc1ccccc1CNCCCCCCNCCCCCCCCNCCCCCCNCc1ccccc1OC.Cl.Cl.Cl.Cl [METHOCTRAMINE HYDROCHLORIDE]
- pKi [1]: 5.55
- pKi [2]: 5.41
- Activity (Musca domestica [15]): 3%
- Activity (Musca domestica [16]): 0%
- Activity (Musca domestica [17]): 0%
- Activity (Musca domestica [18]): 10%
- Activity (Musca domestica [19]): 17%
- Activity (Musca domestica [8]): 100%
- Activity (Musca domestica [9]): 100%
- Activity (Musca domestica [10]): 100%
- Activity (Musca domestica [11]): 100%
- Activity (Musca domestica [12]): 100%

SMILES: C[N+]1(C)[C@@H]2CC[C@H]1C[C@@H](OC(=O)C(CO)c1ccccc1)C2.O=[N+]([O-])[O-] (some centres not stated) [METHYLATROPINE NITRATE]
- pKi [1]: 8.62
- pKi [2]: 8.74
- Activity (Musca domestica [3]): 7%
- Activity (Musca domestica [4]): 20%
- Activity (Musca domestica [5]): 20%
- Activity (Musca domestica [6]): 23%
- Activity (Musca domestica [7]): 23%
- Activity (Musca domestica [8]): 13%
- Activity (Musca domestica [9]): 7%
- Activity (Musca domestica [10]): 7%
- Activity (Musca domestica [11]): 7%
- Activity (Musca domestica [12]): 17%

SMILES: CCN(CC)CC1CCCCN1CC(=O)N1c2ccccc2C(=O)Nc2cccnc21 (configuration not stated) [OTENZEPAD]
- pKi [1]: 5.91
- pKi [2]: 5.86
- Activity (Musca domestica [20]): 3%
- Activity (Musca domestica [21]): 10%
- Activity (Musca domestica [22]): 10%
- Activity (Musca domestica [23]): 10%
- Activity (Musca domestica [24]): 17%

SMILES: O=C1CCCN1CC#CCN1CCCC1 [OXOTREMORINE]
- pKi [1]: 4.71
- pKi [2]: 4.67

SMILES: CCOP(=O)(OCC)Oc1ccc([N+](=O)[O-])cc1 [PARAOXON]
- inhibition [13]: 0%
- inhibition [14]: 13%
- pKi [1]: < 4.00
- pKi [2]: < 4.00

SMILES: CC[C@@H]1C(=O)OC[C@@H]1Cc1cncn1C [PILOCARPINE]
- Activity (Musca domestica [3]): 7%
- Activity (Musca domestica [4]): 7%
- Activity (Musca domestica [5]): 10%
- Activity (Musca domestica [6]): 23%
- Activity (Musca domestica [7]): 67%
- Activity (Musca domestica [8]): 0%
- Activity (Musca domestica [9]): 0%
- Activity (Musca domestica [10]): 0%
- Activity (Musca domestica [11]): 0%
- Activity (Musca domestica [12]): 3%

SMILES: CN1CCN(CC(=O)N2c3ccccc3C(=O)Nc3cccnc32)CC1 [PIRENZEPINE]
- pKi [1]: 6.37
- pKi [2]: 6.41
- Activity (Musca domestica [3]): 10%
- Activity (Musca domestica [4]): 13%
- Activity (Musca domestica [5]): 20%
- Activity (Musca domestica [6]): 27%
- Activity (Musca domestica [7]): 27%
- Activity (Musca domestica [8]): 7%
- Activity (Musca domestica [9]): 7%
- Activity (Musca domestica [10]): 7%
- Activity (Musca domestica [11]): 7%
- Activity (Musca domestica [12]): 20%

SMILES: Br.CN1[C@@H]2C[C@@H](OC(=O)[C@H](CO)c3ccccc3)C[C@H]1[C@@H]1O[C@@H]12.O.O.O [SCOPOLAMINE HYDROBROMIDE]
- Activity (Musca domestica [3]): 0%
- Activity (Musca domestica [4]): 0%
- Activity (Musca domestica [5]): 0%
- Activity (Musca domestica [6]): 3%
- Activity (Musca domestica [7]): 20%
- Activity (Musca domestica [8]): 3%
- Activity (Musca domestica [9]): 3%
- Activity (Musca domestica [10]): 3%
- Activity (Musca domestica [11]): 3%
- Activity (Musca domestica [12]): 10%
